The values below come from ChEMBL document CHEMBL4138186, “Synthesis and bio-evaluation of indole-chalcone based benzopyrans as promising antiligase and antiproliferative agents” (Eur J Med Chem, 2018).

The source made the active and inactive calls. The calls are words filed in the database; no cut-off is given here.

The test system of experiment [1] is MDA-MB-231. The experiment is described as follows: Antiproliferative activity against human MDA-MB-231 cells after 48 hrs by MTT assay. The following applies: MDA-MB-231, 48 h. The experiment is classed as functional, cell-based. In short, it runs like this: (§1)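 Cells seeded and allowed to adhere overnight, then given compound from 10 mM DMSO stock; DMSO alone as vehicle control. Grown 48 h, MTT (5 mg/ml) added for 3 h, formazan dissolved in DMSO, absorbance read at 590 nm. % inhibition = (A control − A treated)/A control × 100; three independent biological replicates. Single-point screen at 10 μM; IC50 from three independent experiments.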
In general terms: Formazan colour is commonly taken as a measure of viable cells.

A further experiment relates to HeLa. Nature of the experiment: Antiproliferative activity against human HeLa cells after 48 hrs by MTT assay. It counts as functional, cell-based. In short, it runs like this:
as §1

The next experiment concerns HepG2. The experiment is described as follows: Antiproliferative activity against human HepG2 cells after 48 hrs by MTT assay. The experiment is classed as functional, cell-based. The settings on record: HepG2, 48 h. In short, it runs like this: as §1
In experiment [2] the test system is MDA-MB-231. The experiment is described as follows: Antiproliferative activity against human MDA-MB-231 cells at 10 uM after 48 hrs by MTT assay. It counts as functional, cell-based. In a few lines: as §1
Experiment [3] relates to DLD-1. The experiment is described as follows: Antiproliferative activity against human DLD1 cells at 10 uM after 48 hrs by MTT assay. The experiment is classed as functional, cell-based. In short, it runs like this: as §1
Experiment [4] has as its target T1, DNA ligase 3 (Homo sapiens) (UniProt P49916).
T1 sequence (whole entry): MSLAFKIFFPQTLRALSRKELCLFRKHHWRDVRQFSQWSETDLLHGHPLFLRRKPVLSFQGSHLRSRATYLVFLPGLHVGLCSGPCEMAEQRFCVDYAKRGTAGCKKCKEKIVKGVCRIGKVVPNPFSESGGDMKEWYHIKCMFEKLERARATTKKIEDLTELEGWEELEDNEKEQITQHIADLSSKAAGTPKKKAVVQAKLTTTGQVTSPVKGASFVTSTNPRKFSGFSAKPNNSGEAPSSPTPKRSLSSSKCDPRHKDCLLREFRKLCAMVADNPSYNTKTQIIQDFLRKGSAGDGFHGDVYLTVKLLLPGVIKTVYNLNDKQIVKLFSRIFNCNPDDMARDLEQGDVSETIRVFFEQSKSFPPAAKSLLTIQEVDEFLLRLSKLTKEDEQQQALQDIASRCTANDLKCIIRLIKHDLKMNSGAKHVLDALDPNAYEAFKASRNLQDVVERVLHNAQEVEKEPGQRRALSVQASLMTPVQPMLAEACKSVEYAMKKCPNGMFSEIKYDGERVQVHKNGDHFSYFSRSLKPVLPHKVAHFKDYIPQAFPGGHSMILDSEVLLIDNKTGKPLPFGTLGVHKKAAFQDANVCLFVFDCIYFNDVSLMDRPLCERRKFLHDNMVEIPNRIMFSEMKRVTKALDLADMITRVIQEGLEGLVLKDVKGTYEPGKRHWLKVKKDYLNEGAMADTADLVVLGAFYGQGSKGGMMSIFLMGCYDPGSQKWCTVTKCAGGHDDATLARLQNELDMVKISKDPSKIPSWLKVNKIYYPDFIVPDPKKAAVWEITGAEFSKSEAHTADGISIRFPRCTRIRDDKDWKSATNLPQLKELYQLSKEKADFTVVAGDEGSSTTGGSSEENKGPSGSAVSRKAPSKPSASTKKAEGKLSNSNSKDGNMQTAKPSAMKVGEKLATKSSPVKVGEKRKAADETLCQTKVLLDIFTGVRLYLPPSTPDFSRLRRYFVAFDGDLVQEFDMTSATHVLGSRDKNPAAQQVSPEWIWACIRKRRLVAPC
The experiment is described as follows: Inhibition of human Lig3beta at 10 uM using double strand nicked DNA as substrate at 3.125 to 50 uM after 30 mins in presence of ATP by acrylamide-based fluorescence-assay.

The target in experiment [5] is LIG4/XRCC4 (Homo sapiens) (UniProt P49917+Q13426). The experiment is described as follows: Inhibition of human DNA Lig4/[…] at 10 uM using double strand nicked DNA as substrate after 30 mins in presence of ATP by acrylamide-based fluorescence-assay. The experiment is classed as protein-complex assay.
The target in experiment [6] is DNA ligase 1 (Homo sapiens) (UniProt P18858). Nature of the experiment: Competitive inhibition of human Lig1 using non-ligatable double stranded nicked DNA as substrate after 2 hrs in presence of ATP by EMSA. In short, it runs like this: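 Purified hLigI (10 pmol) with compound (31.25–500 μM) and 2 pmol 5'-FAM-labelled non-ligatable nicked duplex (dideoxy 3' end). Buffer: 50 mM Tris-Cl pH 7.5, 10 mM MgCl2, 0.25 mg/ml BSA, 100 mM NaCl, plus ATP. Incubated 2 h on ice, then 6.5% native PAGE. Three independent experiments.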
Sequence of DNA ligase 1 (Homo sapiens) (P18858 whole entry): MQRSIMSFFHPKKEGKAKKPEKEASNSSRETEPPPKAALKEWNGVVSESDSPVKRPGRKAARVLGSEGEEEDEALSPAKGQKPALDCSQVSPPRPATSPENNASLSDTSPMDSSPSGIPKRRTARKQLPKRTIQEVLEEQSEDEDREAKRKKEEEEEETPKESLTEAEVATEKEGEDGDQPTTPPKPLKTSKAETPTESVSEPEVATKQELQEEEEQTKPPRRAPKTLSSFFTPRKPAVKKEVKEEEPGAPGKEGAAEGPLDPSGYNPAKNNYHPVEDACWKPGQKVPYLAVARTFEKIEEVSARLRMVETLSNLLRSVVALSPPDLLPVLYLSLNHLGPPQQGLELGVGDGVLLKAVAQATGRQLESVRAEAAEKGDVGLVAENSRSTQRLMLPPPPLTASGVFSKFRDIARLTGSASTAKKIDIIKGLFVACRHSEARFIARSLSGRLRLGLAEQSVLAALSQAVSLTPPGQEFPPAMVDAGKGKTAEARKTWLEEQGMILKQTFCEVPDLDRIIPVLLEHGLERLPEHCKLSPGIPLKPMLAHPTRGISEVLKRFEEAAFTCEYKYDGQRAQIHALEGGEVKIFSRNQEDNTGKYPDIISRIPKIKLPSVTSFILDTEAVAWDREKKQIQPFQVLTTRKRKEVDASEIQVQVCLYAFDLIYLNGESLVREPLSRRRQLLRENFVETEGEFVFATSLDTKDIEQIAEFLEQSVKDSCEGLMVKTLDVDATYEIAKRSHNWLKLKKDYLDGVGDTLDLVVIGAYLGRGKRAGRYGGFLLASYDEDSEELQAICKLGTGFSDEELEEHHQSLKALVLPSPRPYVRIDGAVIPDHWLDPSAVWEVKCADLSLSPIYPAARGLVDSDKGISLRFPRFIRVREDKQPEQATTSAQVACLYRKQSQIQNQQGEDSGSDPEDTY
(Mobility shift assays separate free from complexed probe on a gel.)

For experiment [7], the system named is DLD-1. Nature of the experiment: Anti-migratory activity in human DLD1 cells at 2.5 to 5 uM after 12 to 48 hrs by wound healing assay. It counts as functional, cell-based. In a few lines: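 DLD-1 monolayer at 70-80% confluence scratched with a pipette tip, then exposed to 2.5 and 5 μM for 12, 24 and 48 h (methods state 12, 24, 36 h). Wound imaged by phase-contrast microscopy; % open area quantified at each time point. Mean of three independent experiments.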

Experiment [8] deals with DLD-1. The experiment is described as follows: Inhibition of colony formation of human DLD1 cells by crystal violet staining based assay. It counts as functional, cell-based. In short, it runs like this: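 400 DLD-1 cells per well grown overnight in RPMI/10% FBS, then exposed to 1.25, 2.5 and 5 μM for 24 or 48 h. Medium replaced and colonies grown a further 10 days, medium changed every third day. Fixed and stained with 0.5% crystal violet/6% glutaraldehyde for 30 min at room temperature, then imaged.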

Experiment [9] relates to DLD-1. The experiment is described as follows: Induction of apoptosis in human DLD1 cells assessed as late apoptotic cells at 5 uM after 48 hrs by Annexin V-FITC/propidium iodide staining-based flow cytometric method relative to control. The experiment is classed as functional. In a few lines: (§2)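 DLD-1 cells exposed to 2.5, 5 and 10 μM for 48 h, harvested, washed in cold PBS and stained with Annexin V-FITC and PI in binding buffer at room temperature in the dark. Analysed by flow cytometry; early and late apoptotic fractions averaged from three independent experiments.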
A general note: A flow cytometer gives signals particle by particle.

The test system of experiment [10] is DLD-1. The experiment is described as follows: Induction of apoptosis in human DLD1 cells assessed as early apoptotic cells at 10 uM after 48 hrs by Annexin V-FITC/propidium iodide staining-based flow cytometric method relative to control. The experiment is classed as functional. In short, it runs like this:
as §2

In experiment [11] the test system is DLD-1. Nature of the experiment: Induction of apoptosis in human DLD1 cells assessed as late apoptotic cells at 10 uM after 48 hrs by Annexin V-FITC/propidium iodide staining-based flow cytometric method relative to control. It counts as functional. In a few lines:
as §2

Experiment [12] has as its system DLD-1. Nature of the experiment: Induction of apoptosis in 3D-spheroids of human DLD1 cells assessed as increase in cell death after 72 hrs by FDA/propidium iodide dye based phase contrast microscopy. The experiment is classed as functional. In short, it runs like this:
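DLD-1 spheroids formed by hanging drop (5×10^3 cells/10 μL RPMI, 3 days, 37 °C, 5% CO2), moved to 0.7% agarose-coated wells and grown 7 days. Treated 72 h at 25, 12.5 and 6.25. Stained with FDA 2 μg/ml and PI 20 μg/ml for 20 min in the dark; imaged by fluorescence microscopy.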

In a further experiment the test system is 4T1 (Mus musculus). The experiment is described as follows: Antiproliferative activity against mouse 4T1 cells at 10 uM after 48 hrs by MTT assay.

For orientation: IC50 means the concentration at which inhibition is half-maximal. As for `Cc1[nH]c2ccccc2c1C1C(C#N)=C(N)Oc2c1cc(/C=C/C(=O)c1cccs1)cc2C(C)(C)C` (stereo not given), the IC50 stood at 6.09 µM in the experiment with MDA-MB-231 [1], 6.4 µM in the experiment with HeLa and 6.46 µM with HepG2. Moreover, the result in the experiment on MDA-MB-231 [2], in the experiment on DLD-1 [3], with DLD-1 [7], with DLD-1 [12] and in the experiment on 4T1 (Mus musculus) was Active. Moreover, the inhibition entry in experiment [4] is “inactive”. Also, the inhibition entry (in [5]; in [6]; in the experiment with DLD-1 [8]) was “Dose-dependent effect” each time. Besides, the Activity in the experiment on DLD-1 [9] was 14.85%; with DLD-1 [10], 26.53%; in the experiment with DLD-1 [11] it was 50.96%.
